Laboratory results taken from ChEMBL document CHEMBL4014329, “Selective Inhibition of Escherichia coli RNA and DNA Topoisomerase I by Hoechst 33258 Derived Mono- and Bisbenzimidazoles” (J Med Chem, 2017).
In brackets after ≈: the same amount, converted by molar mass. Activity calls are given as the source filed them. The rule behind the calls is not given here.

Tests used:
Enterococcus faecium = experiment: Antibacterial activity against Enterococcus faecium BM4105RF after 24 hrs by microbroth dilution method; type: functional
Summary of the method: (§1)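 Mueller-Hinton broth cultures grown at 37 °C with shaking to log phase, pelleted, resuspended in 0.85% saline to OD625 0.1. Broth microdilution per CLSI guidelines, final inoculum 5 × 10^5 CFU/mL, in triplicate, 24 h at 37 °C. Growth read as OD625. MIC is the lowest concentration giving complete growth inhibition versus untreated controls.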

Enterococcus faecalis = experiment: Antibacterial activity against Enterococcus faecalis ATCC 29212 after 24 hrs by microbroth dilution method; type: functional; conditions: ATCC 29212, 24 h
Summary of the method: (§2)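 Microbroth dilution per CLSI guidelines. Organisms grown in Mueller−Hinton broth at 37 °C with shaking to log phase, pelleted, resuspended in 0.85% saline to OD625 0.1. Final inoculum 5 × 10^5 CFU/mL; triplicate; 24 h at 37 °C. OD625 read; MIC = lowest concentration completely inhibiting growth versus untreated controls.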

[1] = tested on: Staphylococcus epidermidis; experiment: Antibacterial activity against Staphylococcus epidermidis ATCC 12384 after 24 hrs by microbroth dilution method; type: functional; conditions: ATCC 12384, 24 h; summary of the method: as §2
Staphylococcus aureus [2] = experiment: Antibacterial activity against Staphylococcus aureus ATCC 33591 after 24 hrs by microbroth dilution method; type: functional; conditions: ATCC 33591, 24 h; summary of the method: as §2
Staphylococcus aureus [3] = experiment: Antibacterial activity against methicillin-resistant Staphylococcus aureus A960649 after 24 hrs by microbroth dilution method; type: functional; conditions: A960649, 24 h; summary of the method: as §1
Staphylococcus aureus [4] = experiment: Antibacterial activity against Staphylococcus aureus ATCC 29213 after 24 hrs by microbroth dilution method; type: functional; conditions: ATCC 29213, 24 h; summary of the method: as §2
[5] = Inhibition of Escherichia coli DNA topoisomerase 1 using plasmid pBAD-GFPuv as substrate after 15 mins by agarose gel electrophoresis
Summary of the method: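 E. coli topoisomerase I at 6 nM relaxing 150 ng supercoiled pBAD-GFPuv. 15 min at 37 °C, phenol-stopped, 1% agarose gel, ethidium stain. IC50 is the concentration leaving 50% DNA supercoiled; three independent determinations.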

DNA topoisomerase 1 = target: T1, DNA topoisomerase 1 (Homo sapiens, UniProt P11387); experiment: Inhibition of human DNA topoisomerase 1 using plasmid pBAD-GFPuv as substrate after 30 mins by agarose gel electrophoresis
T1 sequence (P11387 whole entry): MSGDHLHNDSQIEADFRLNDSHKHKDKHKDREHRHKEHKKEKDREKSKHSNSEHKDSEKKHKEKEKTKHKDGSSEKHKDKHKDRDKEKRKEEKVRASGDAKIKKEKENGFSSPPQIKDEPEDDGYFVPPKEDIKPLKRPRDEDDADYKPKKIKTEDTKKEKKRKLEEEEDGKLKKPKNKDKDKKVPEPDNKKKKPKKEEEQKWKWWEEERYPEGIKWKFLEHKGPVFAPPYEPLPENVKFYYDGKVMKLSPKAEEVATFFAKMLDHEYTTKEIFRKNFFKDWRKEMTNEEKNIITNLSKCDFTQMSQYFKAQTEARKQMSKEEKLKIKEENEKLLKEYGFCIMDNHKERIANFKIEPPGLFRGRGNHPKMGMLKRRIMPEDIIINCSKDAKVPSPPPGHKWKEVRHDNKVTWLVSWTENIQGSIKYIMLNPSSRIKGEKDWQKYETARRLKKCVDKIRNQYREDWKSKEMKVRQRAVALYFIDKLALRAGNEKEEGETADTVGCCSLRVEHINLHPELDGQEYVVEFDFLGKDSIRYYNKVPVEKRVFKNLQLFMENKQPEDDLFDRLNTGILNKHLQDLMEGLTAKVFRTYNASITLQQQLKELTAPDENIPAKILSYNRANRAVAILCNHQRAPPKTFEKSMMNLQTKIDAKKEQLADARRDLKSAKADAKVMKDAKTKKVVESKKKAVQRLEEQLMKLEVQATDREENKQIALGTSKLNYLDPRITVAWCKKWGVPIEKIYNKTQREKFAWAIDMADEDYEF

[6] = Inhibition of human DNA topoisomerase 2 using plasmid pBAD-GFPuv as substrate after 30 mins by agarose gel electrophoresis
Summary of the method: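 Compound at 5–50 μM final, 30 min at 37 °C. Phenol extraction, 1% agarose electrophoresis, ethidium stain. IC50 = concentration at which 50% of DNA remains (−) supercoiled.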

Escherichia coli [7] = experiment: Inhibition of Escherichia coli RNA topoisomerase-1 using circular RNA as substrate 10 uM after 1.5 hrs by SDS-PAGE analysis
Summary of the method: (§3)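 10 nM E. coli topoisomerase I premixed with reaction buffer and inhibitor diluted in DMSO, then circular RNA substrate added; 1.5 h incubation. Stopped with proteinase K/SDS/EDTA buffer. Trefoil RNA knot product separated from circular substrate on 15% TBE−urea gels and detected by phosphorimaging. DMSO-only control included.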

[8] = Binding affinity to dA60.dT60 B-DNA duplex (unknown origin) assessed as change in melting temperature at 10 uM by UV-vis spectrophotometric analysis
Summary of the method: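 UV melting of dA60·dT60 at 1 μM/duplex with compound at 10 μM. Buffer 10 mM sodium cacodylate, 0.1 mM EDTA, 100 mM NaCl, pH 7.0; duplex pre-annealed from 95 °C. Compound stocks in DMSO diluted into buffer. Heating at 0.2 °C/min, monitored at 260 nm, points every 1.0 °C; Tm taken from derivatives.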

Staphylococcus aureus [9] = experiment: Antibacterial activity against methicillin-resistant Staphylococcus aureus 33591 after 24 hrs by microbroth dilution method; type: functional; conditions: Staphylococcus aureus, 33591, 24 h; summary of the method: as §1
Shigella flexneri = experiment: Antibacterial activity against Shigella flexneri 2457NR517 after 24 hrs by microbroth dilution method; type: functional; conditions: 2457NR517, 24 h; summary of the method: as §1
Escherichia coli [10] = experiment: Antibacterial activity against Escherichia coli ATCC 25922 after 24 hrs by microbroth dilution method; type: functional; conditions: ATCC 25922, 24 h; summary of the method: as §2
Escherichia coli [11] = experiment: Antibacterial activity against Escherichia coli K-12 after 24 hrs by microbroth dilution method; type: functional; conditions: K-12, 24 h; summary of the method: as §2
Acinetobacter baumannii = experiment: Antibacterial activity against Acinetobacter baumannii ATCC 19606 after 24 hrs by microbroth dilution method; type: functional; conditions: ATCC 19606 = CIP 70.34 = JCM 6841, 24 h; summary of the method: as §2
Pseudomonas aeruginosa = experiment: Antibacterial activity against Pseudomonas aeruginosa ATCC 27853 after 24 hrs by microbroth dilution method; type: functional; conditions: ATCC 27853, 24 h; summary of the method: as §2
Klebsiella pneumoniae = experiment: Antibacterial activity against Klebsiella pneumoniae NR15410 after 24 hrs by microbroth dilution method; type: functional; conditions: NR15410, 24 h; summary of the method: as §2
Enterobacter cloacae = experiment: Antibacterial activity against Enterobacter cloacae ATCC 13047 after 24 hrs by microbroth dilution method; type: functional; conditions: ATCC 13047, 24 h; summary of the method: as §2
Citrobacter freundii = experiment: Antibacterial activity against Citrobacter freundii 4747CFAA after 24 hrs by microbroth dilution method; type: functional; summary of the method: as §2
DU-145 = experiment: Cytotoxicity against human DU145 cells after 48 hrs by SRB assay; type: cell-based
Summary of the method: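 Cells cultured per ATCC protocols, seeded and grown 24 h (37 °C, 5% CO2), then treated in triplicate at final 20, 10, 5, 2.5, 1.25, 0.625 and 0.0625 μM for 48 h. Fixed with cold TCA (16% final, 4 °C, 1 h), stained with SRB in 1% acetic acid, dye solubilized in 10 mM Tris base, A560 read. IC50 derived; study in duplicate.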

[12] = Binding affinity to dA60.dT60 B-DNA duplex (unknown origin) assessed as induction of biphasic transition at <5 uM by UV-vis spectrophotometric analysis
Escherichia coli [13] = experiment: Inhibition of Escherichia coli RNA topoisomerase 1 using circular RNA as substrate up to 80 uM after 1.5 hrs by SDS-PAGE analysis
Summary of the method: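 E. coli topoisomerase I (10 nM) premixed in reaction buffer with inhibitor diluted in DMSO, then circular RNA substrate added; 1.5 h. DMSO-only control included. Final inhibitor 2.5 to 80 μM. Stopped with proteinase K/SDS/EDTA. Trefoil RNA knot product resolved from substrate on 15% TBE-urea gels and detected by autoradiography.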

Escherichia coli [14] = experiment: Inhibition of Escherichia coli RNA topoisomerase 1 using circular RNA as substrate up to 50 uM after 1.5 hrs by SDS-PAGE analysis; summary of the method: as §3

Structure (SMILES) | MIC (Enterococcus faecium) [µg/mL] | MIC (Enterococcus faecalis) [µg/mL] | MIC [1] [µg/mL] | MIC (Staphylococcus aureus [2]) [µg/mL] | MIC (Staphylococcus aureus [3]) [µg/mL] | MIC (Staphylococcus aureus [4]) [µg/mL] | IC50 [5] [µM] | IC50 (DNA topoisomerase 1) [µM] | ΔTm [8] [°C] | MIC (Staphylococcus aureus [9]) [µg/mL] | MIC (Shigella flexneri) [µg/mL] | MIC (Escherichia coli [10]) [µg/mL] | MIC (Escherichia coli [11]) [µg/mL] | MIC (Acinetobacter baumannii) [µg/mL] | MIC (Pseudomonas aeruginosa) [µg/mL] | MIC (Klebsiella pneumoniae) [µg/mL] | MIC (Enterobacter cloacae) [µg/mL] | MIC (Citrobacter freundii) [µg/mL] | Activity [12] | inhibition (Escherichia coli [13]) | further results
C#CCOCCCCCCCCCCOc1ccc(-c2nc3ccc(-c4nc5ccc(N6CCN(C)CC6)cc5[nH]4)cc3[nH]2)cc1 | > 32 | 16 to 32 (≈ 25.9 to 51.7 µM) | > 32 | > 32 | > 32 | > 32 | 12.2 | > 50 | 5.6 | > 32 | > 32 | > 32 | 2 to 4 (≈ 3.23 to 6.46 µM) | > 32 | 16 to 32 (≈ 25.9 to 51.7 µM) | > 32 | > 32 | > 32 | Active |  | IC50 [6]: > 50 µM; inhibition (Escherichia coli [7]): Active; IC50 (DU-145; Homo sapiens, DU-145, 48 h): > 10 µM
CCOc1ccc(-c2nc3cc(-c4nc5cc(N6CCN(C)CC6)ccc5[nH]4)ccc3[nH]2)cc1 | 0.3 (≈ 0.663 µM) | 16 to 32 (≈ 35.4 to 70.7 µM) | 1 (≈ 2.21 µM) | 2 to 4 (≈ 4.42 to 8.84 µM) | 0.5 (≈ 1.1 µM) | 2 to 4 (≈ 4.42 to 8.84 µM) |  |  |  | 1 (≈ 2.21 µM) | 1 to 2 (≈ 2.21 to 4.42 µM) | 16 (≈ 35.4 µM) | 16 (≈ 35.4 µM) | 8 (≈ 17.7 µM) | 16 (≈ 35.4 µM) |  | 4 (≈ 8.84 µM) |  |  | inactive | 
CCOc1ccc2nc3cc(N)ccc3c(N)c2c1 |  |  |  |  |  |  |  |  |  |  |  |  |  |  |  |  |  |  |  | inactive | 
C#CCOCCCCCCOc1ccc(-c2nc3ccc(-c4nc5ccc(N6CCN(C)CC6)cc5[nH]4)cc3[nH]2)cc1 | > 32 | 16 to 32 (≈ 28.4 to 56.9 µM) | > 32 | 16 to 32 (≈ 28.4 to 56.9 µM) | > 32 | 16 to 32 (≈ 28.4 to 56.9 µM) | 3.2 | > 50 | 18.3 | > 32 | > 32 | 16 to 32 (≈ 28.4 to 56.9 µM) | 8 (≈ 14.2 µM) | > 32 | 16 to 32 (≈ 28.4 to 56.9 µM) | > 32 | > 32 | > 32 | Active |  | inhibition (Escherichia coli [14]): inactive; Activity (DU-145; human, du-145, 48 h): Toxic
CN1CCN(c2ccc3nc(-c4ccc(OCc5cn(CCCCN=[N+]=[N-])nn5)cc4)[nH]c3c2)CC1 | > 32 | 16 to 32 (≈ 32.9 to 65.8 µM) | > 32 | 16 (≈ 32.9 µM) | > 32 | 16 to 32 (≈ 32.9 to 65.8 µM) | 21.5 | > 50 | 0.5 | > 32 | > 32 | 16 (≈ 32.9 µM) | 16 (≈ 32.9 µM) | > 32 | 16 (≈ 32.9 µM) | > 32 | > 32 | > 32 | Active |  | inhibition (Escherichia coli [14]): inactive
